Data reported in ChEMBL document CHEMBL1146690, “Design and synthesis of aminopropyl tetrahydroindole-based indolin-2-ones as selective and potent inhibitors of Src and Yes tyrosine kinase” (Bioorg Med Chem Lett, 2004).

Legend:
[1] = biological target: Fibroblast growth factor receptor 1 (Homo sapiens, UniProt P11362); experiment: Inhibitory activity against Fibroblast growth factor receptor 1
[2] = biological target: Tyrosine-protein kinase Fyn (Homo sapiens, UniProt P06241); experiment: Inhibitory activity against Fyn tyrosine kinase
[3] = biological target: Tyrosine-protein kinase Lck (Homo sapiens, UniProt P06239); experiment: Inhibitory activity against Lck tyrosine kinase
[4] = biological target: Platelet-derived growth factor receptor beta (Homo sapiens, UniProt P09619); experiment: Inhibitory activity against PDGFRbeta tyrosine kinase
Procedure, shortened: (§1)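 Enzymatic kinase inhibition run by previously reported methods. Each IC50 came from at least two separate tests with deviation under 20%, and the mean is reported.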

[5] = biological target: Proto-oncogene tyrosine-protein kinase Src (Homo sapiens, UniProt P12931); experiment: Inhibitory activity against Src protein tyrosine kinase; procedure, shortened: as §1
[6] = biological target: Vascular endothelial growth factor receptor 2 (Homo sapiens, UniProt P35968); experiment: Inhibitory activity against Vascular endothelial growth factor receptor 2
Chain of Vascular endothelial growth factor receptor 2 (P35968 whole entry): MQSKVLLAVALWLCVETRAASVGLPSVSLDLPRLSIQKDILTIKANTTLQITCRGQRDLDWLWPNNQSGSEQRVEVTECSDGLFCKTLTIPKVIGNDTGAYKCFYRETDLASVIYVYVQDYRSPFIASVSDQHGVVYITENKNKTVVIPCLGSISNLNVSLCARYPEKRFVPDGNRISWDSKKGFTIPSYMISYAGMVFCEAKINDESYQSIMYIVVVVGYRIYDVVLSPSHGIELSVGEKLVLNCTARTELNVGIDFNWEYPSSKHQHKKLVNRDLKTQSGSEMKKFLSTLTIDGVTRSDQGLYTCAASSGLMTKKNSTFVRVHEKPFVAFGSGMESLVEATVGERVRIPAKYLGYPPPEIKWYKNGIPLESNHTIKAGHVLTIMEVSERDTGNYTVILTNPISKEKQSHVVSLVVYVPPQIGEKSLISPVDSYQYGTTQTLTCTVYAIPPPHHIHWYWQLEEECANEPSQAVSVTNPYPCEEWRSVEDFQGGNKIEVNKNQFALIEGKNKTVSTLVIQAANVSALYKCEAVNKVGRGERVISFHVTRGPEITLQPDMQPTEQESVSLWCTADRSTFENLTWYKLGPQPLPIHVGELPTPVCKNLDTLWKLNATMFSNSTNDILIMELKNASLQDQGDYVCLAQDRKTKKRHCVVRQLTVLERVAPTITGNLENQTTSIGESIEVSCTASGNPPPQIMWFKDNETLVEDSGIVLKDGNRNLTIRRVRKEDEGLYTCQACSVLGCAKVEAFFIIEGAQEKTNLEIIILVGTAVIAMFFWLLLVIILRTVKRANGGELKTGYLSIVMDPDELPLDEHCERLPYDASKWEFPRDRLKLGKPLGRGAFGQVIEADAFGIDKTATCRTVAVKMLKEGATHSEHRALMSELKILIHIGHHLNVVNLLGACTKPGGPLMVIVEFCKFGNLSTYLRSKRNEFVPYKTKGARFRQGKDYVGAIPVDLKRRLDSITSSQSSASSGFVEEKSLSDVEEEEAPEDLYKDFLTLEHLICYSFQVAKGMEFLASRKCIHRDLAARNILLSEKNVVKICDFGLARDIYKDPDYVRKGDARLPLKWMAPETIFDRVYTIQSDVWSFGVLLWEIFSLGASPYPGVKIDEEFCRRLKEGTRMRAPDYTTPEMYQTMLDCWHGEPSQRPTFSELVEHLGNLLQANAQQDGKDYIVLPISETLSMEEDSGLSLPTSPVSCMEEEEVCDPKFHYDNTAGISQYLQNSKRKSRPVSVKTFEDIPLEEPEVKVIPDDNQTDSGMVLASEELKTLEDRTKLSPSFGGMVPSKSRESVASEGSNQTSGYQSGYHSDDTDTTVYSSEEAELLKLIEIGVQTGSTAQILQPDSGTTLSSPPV

Chain of Platelet-derived growth factor receptor beta (P09619 whole entry): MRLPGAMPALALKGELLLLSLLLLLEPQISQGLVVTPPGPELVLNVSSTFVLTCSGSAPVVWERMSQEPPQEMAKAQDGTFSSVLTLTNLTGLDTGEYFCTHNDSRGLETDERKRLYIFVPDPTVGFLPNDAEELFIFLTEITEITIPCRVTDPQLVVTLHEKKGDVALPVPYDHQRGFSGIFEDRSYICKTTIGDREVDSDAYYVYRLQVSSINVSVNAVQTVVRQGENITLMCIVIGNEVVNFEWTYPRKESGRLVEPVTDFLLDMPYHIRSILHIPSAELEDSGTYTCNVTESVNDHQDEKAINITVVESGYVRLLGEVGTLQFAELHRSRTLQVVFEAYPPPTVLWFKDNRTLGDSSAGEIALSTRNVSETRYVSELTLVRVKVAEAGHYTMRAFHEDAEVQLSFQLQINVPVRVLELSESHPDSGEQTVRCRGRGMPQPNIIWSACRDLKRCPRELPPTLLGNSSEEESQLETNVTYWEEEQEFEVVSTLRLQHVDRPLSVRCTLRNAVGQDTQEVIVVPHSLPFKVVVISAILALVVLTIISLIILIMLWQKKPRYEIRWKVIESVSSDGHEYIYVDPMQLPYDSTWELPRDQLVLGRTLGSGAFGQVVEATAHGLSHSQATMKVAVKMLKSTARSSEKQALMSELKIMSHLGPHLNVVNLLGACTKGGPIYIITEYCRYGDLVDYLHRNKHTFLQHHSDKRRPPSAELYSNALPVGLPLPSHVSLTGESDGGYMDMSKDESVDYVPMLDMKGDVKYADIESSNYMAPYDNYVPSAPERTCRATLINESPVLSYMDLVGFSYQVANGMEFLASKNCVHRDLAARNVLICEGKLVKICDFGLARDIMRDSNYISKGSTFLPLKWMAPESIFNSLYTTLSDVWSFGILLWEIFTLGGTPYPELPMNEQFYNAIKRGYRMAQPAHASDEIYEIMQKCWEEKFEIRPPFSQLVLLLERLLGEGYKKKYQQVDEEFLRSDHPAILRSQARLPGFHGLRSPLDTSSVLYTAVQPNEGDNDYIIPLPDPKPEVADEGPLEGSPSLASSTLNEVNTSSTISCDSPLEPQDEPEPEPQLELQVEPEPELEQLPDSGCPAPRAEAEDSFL
Chain of Tyrosine-protein kinase Fyn (P06241 whole entry): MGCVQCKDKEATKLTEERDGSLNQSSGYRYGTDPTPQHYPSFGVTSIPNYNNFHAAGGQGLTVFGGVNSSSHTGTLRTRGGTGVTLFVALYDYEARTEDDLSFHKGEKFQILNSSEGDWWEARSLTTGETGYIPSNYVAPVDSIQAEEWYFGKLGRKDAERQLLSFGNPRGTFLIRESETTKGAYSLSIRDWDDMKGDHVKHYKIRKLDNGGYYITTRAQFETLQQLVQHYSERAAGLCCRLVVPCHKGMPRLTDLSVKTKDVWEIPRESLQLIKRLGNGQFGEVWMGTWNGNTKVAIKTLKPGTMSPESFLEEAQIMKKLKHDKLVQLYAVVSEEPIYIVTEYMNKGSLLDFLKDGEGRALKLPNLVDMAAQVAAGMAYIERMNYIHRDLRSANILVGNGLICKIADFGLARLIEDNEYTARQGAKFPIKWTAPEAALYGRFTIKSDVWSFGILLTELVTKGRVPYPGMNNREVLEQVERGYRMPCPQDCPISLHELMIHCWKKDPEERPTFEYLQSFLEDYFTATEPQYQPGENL
Chain of Fibroblast growth factor receptor 1 (P11362 whole entry): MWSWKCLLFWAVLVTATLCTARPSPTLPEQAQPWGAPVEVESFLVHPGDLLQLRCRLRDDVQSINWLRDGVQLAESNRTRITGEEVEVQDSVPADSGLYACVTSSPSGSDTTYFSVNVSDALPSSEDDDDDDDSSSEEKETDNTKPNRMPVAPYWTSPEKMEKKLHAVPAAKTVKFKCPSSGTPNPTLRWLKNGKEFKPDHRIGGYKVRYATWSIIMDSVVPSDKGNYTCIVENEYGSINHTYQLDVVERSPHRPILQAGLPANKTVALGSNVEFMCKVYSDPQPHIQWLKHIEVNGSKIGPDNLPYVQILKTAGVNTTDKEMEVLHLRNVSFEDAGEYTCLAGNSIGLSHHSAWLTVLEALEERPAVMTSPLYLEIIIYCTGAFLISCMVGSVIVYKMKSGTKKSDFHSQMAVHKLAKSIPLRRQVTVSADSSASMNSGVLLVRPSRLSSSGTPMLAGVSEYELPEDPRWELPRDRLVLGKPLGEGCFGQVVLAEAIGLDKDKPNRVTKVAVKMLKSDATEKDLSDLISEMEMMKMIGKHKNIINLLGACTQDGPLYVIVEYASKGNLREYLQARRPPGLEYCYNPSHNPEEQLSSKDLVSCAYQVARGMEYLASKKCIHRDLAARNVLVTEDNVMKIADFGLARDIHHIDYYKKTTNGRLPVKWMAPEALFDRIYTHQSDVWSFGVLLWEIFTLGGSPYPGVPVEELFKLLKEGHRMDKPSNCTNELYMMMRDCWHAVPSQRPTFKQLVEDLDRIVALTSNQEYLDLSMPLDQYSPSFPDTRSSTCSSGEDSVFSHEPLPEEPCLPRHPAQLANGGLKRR
Chain of Proto-oncogene tyrosine-protein kinase Src (P12931 2-536 limits assumed): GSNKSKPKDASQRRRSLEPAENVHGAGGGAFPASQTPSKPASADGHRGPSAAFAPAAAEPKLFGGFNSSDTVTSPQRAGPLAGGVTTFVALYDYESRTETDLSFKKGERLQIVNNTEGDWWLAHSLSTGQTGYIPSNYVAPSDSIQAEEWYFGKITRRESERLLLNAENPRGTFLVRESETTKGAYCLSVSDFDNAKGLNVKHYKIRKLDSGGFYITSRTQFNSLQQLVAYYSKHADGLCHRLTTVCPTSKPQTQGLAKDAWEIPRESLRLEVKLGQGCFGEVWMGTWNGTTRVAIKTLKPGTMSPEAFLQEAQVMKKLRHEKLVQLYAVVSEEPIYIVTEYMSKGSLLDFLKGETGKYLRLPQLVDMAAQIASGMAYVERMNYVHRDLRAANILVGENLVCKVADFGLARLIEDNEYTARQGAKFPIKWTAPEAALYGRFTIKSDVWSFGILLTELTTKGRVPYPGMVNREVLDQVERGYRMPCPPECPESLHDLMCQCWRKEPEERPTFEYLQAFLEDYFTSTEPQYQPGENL
Chain of Tyrosine-protein kinase Lck (P06239 whole entry): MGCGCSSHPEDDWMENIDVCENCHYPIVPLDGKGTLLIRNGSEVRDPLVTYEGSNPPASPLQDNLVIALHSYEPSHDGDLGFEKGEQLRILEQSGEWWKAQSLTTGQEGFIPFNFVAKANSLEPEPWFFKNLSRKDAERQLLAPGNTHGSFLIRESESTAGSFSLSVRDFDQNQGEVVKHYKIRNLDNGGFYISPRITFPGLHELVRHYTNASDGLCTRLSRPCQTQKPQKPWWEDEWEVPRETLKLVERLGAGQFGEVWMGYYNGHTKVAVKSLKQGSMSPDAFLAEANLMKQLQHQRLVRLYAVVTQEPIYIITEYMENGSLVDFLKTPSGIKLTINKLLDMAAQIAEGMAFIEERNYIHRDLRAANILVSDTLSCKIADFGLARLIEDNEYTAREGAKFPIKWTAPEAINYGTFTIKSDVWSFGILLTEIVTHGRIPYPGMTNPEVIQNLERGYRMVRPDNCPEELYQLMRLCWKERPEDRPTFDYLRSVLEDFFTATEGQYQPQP

IC50 [1] [nM]	IC50 [2] [nM]	IC50 [3] [nM]	IC50 [4] [nM]	IC50 [5] [nM]	IC50 [6] [nM]	Structure (SMILES)
–	–	–	–	230	–	CC(C)S(=O)(=O)c1ccc2c(c1)/C(=C/c1[nH]c3c(c1CCCN(C)C)CCCC3)C(=O)N2
700	60	1600	3300	100	1100	CNS(=O)(=O)c1ccc2c(c1)/C(=C/c1[nH]c3c(c1CCCN(C)C)CCCC3)C(=O)N2
3400	200	300	4700	50	7100	CNS(=O)(=O)c1ccc2c(c1)/C(=C/c1[nH]c3c(c1CCCN1CCC(O)CC1)CCCC3)C(=O)N2
–	–	–	–	700	–	CCS(=O)(=O)c1ccc2c(c1)/C(=C/c1cc3c([nH]1)CCCC3)C(=O)N2
–	–	–	–	400	–	CNS(=O)(=O)c1ccc2c(c1)/C(=C/c1[nH]c3c(c1CCCN1CCN(C(=O)CO)CC1)CCCC3)C(=O)N2
80	500	600	> 20000	70	500	CCOC(=O)CN1CCN(CCCc2c(/C=C3\C(=O)Nc4ccc(S(=O)(=O)NC)cc43)[nH]c3c2CCCC3)CC1
–	–	–	–	230	–	CC(C)NS(=O)(=O)c1ccc2c(c1)/C(=C/c1[nH]c3c(c1CCCN(C)C)CCCC3)C(=O)N2
600	100	400	5600	30	400	CNS(=O)(=O)c1ccc2c(c1)/C(=C/c1[nH]c3c(c1CCCN1CCN(CCO)CC1)CCCC3)C(=O)N2
–	–	–	–	300	–	CNS(=O)(=O)c1ccc2c(c1)/C(=C/c1[nH]c3c(c1CCCN1CCN(C(C)=O)CC1)CCCC3)C(=O)N2
–	–	–	–	600	–	CN(C)CCCc1c(/C=C2\C(=O)Nc3ccc(S(N)(=O)=O)cc32)[nH]c2c1CCCC2
1200	800	700	10000	70	300	CNS(=O)(=O)c1ccc2c(c1)/C(=C/c1[nH]c3c(c1CCCN1CCN(C)CC1)CCCC3)C(=O)N2
–	–	–	–	300	–	CN(C)CCCc1c(/C=C2\C(=O)Nc3ccc(S(C)(=O)=O)cc32)[nH]c2c1CCCC2
–	–	–	–	300	–	CNS(=O)(=O)c1ccc2c(c1)/C(=C/c1[nH]c3c(c1CCC(=O)N1CCN(C)CC1)CCCC3)C(=O)N2
200	400	100	8000	20	400	CNS(=O)(=O)c1ccc2c(c1)/C(=C/c1[nH]c3c(c1CCCN1CCN(CC(=O)O)CC1)CCCC3)C(=O)N2
80	200	–	5100	40	300	CCS(=O)(=O)c1ccc2c(c1)/C(=C/c1[nH]c3c(c1CCC(N)=O)CCCC3)C(=O)N2
–	–	–	–	300	–	CCOC(=O)N1CCN(CCCc2c(/C=C3\C(=O)Nc4ccc(S(=O)(=O)NC)cc43)[nH]c3c2CCCC3)CC1
–	–	–	–	2600	–	CN(C)CCCc1c(/C=C2\C(=O)Nc3ccc(S(=O)(=O)N(C)C)cc32)[nH]c2c1CCCC2
–	–	–	–	2100	–	CNS(=O)(=O)c1ccc2c(c1)/C(=C/c1cc3c([nH]1)CCCC3)C(=O)N2
400	300	200	2500	60	2700	CCS(=O)(=O)c1ccc2c(c1)/C(=C/c1[nH]c3c(c1CCCN(C)C)CCCC3)C(=O)N2
1700	–	–	18000	60	2300	CNS(=O)(=O)c1ccc2c(c1)/C(=C/c1[nH]c3c(c1CCCN1CCOCC1)CCCC3)C(=O)N2
–	–	–	–	200	–	CNS(=O)(=O)c1ccc2c(c1)/C(=C/c1[nH]c3c(c1CCCN1CCNCC1)CCCC3)C(=O)N2
–	–	–	–	400	–	CCS(=O)(=O)c1ccc2c(c1)/C(=C/c1[nH]c3c(c1CCC(=O)O)CCCC3)C(=O)N2
–	–	–	–	240	–	CN(C)CCCc1c(/C=C2\C(=O)Nc3ccc(S(=O)(=O)NCCO)cc32)[nH]c2c1CCCC2

Further lines, the compound ahead of its results:

Structure (SMILES)	IC50 [1] [nM]	IC50 [2] [nM]	IC50 [3] [nM]	IC50 [4] [nM]	IC50 [5] [nM]	IC50 [6] [nM]
CCS(=O)(=O)c1ccc2c(c1)/C(=C/c1[nH]c3c(c1CCCN1CCN(CC(=O)O)CC1)CCCC3)C(=O)N2	400	400	400	13000	70	800
CNS(=O)(=O)c1ccc2c(c1)/C(=C/c1[nH]c3ccccc3c1CCCN(C)C)C(=O)N2	–	–	–	–	200	–
CCS(=O)(=O)c1ccc2c(c1)/C(=C/c1[nH]c3c(c1CCCN1CCN(C(C)=O)CC1)CCCC3)C(=O)N2	–	–	–	–	400	–
CNS(=O)(=O)c1ccc2c(c1)/C(=C/c1[nH]c3c(c1CCC(N)=O)CCCC3)C(=O)N2	70	50	100	6600	30	500
CCS(=O)(=O)c1ccc2c(c1)/C(=C/c1[nH]c3c(c1CCCN1CCN(CCO)CC1)CCCC3)C(=O)N2	1100	400	500	9000	70	400
CN(C)CCCc1c(/C=C2\C(=O)Nc3ccc(S(=O)(=O)NCc4ccc(F)cc4)cc32)[nH]c2c1CCCC2	–	–	–	–	1200	–
CCS(=O)(=O)c1ccc2c(c1)/C(=C/c1[nH]c3c(c1CCCN1CCOCC1)CCCC3)C(=O)N2	–	–	–	–	150	–
CCS(=O)(=O)c1ccc2c(c1)/C(=C/c1[nH]c3c(c1CN1CCOCC1)CCCC3)C(=O)N2	400	1400	800	–	70	100
CCS(=O)(=O)c1ccc2c(c1)/C(=C/c1[nH]c3c(c1CCC(=O)N1CCN(C)CC1)CCCC3)C(=O)N2	–	–	–	–	500	–
CNS(=O)(=O)c1ccc2c(c1)/C(=C/c1[nH]c3c(c1CN1CCOCC1)CCCC3)C(=O)N2	200	400	80	–	10	60
CCC(=O)N1CCN(CCCc2c(/C=C3\C(=O)Nc4ccc(S(=O)(=O)CC)cc43)[nH]c3c2CCCC3)CC1	–	–	–	–	800	–
COc1ccc2c(c1)/C(=C/c1[nH]c3c(c1CCCN(C)C)CCCC3)C(=O)N2	–	–	–	–	1000	–
CN(C)CCCc1c(/C=C2\C(=O)Nc3ccccc32)[nH]c2c1CCCC2	–	–	–	–	3300	–
CN(C)CCCc1c(/C=C2\C(=O)Nc3ccc(C(=O)O)cc32)[nH]c2c1CCCC2	–	–	–	–	700	–
CN(C)CCCc1c(/C=C2\C(=O)Nc3ccc(S(=O)(=O)Nc4ccccc4Cl)cc32)[nH]c2c1CCCC2	–	–	–	–	300	–
CCS(=O)(=O)Cc1ccc2c(c1)/C(=C/c1[nH]c3c(c1CCCN(C)C)CCCC3)C(=O)N2	–	–	–	–	10000	–
CNS(=O)(=O)c1ccc2c(c1)/C(=C/c1[nH]c(C)c(C)c1CCCN(C)C)C(=O)N2	–	–	–	–	1000	–
CCS(=O)(=O)c1ccc2c(c1)/C(=C/c1[nH]c3c(c1CCCN1CCN(C(=O)CO)CC1)CCCC3)C(=O)N2	–	–	–	–	220	–
CN(C)CCCc1c(/C=C2\C(=O)Nc3ccc(F)cc32)[nH]c2c1CCCC2	–	–	–	–	500	–
CCS(=O)(=O)c1ccc2c(c1)/C(=C/c1[nH]c3c(c1CCCN1CCC(O)CC1)CCCC3)C(=O)N2	–	600	700	2300	70	–
CCS(=O)(=O)c1ccc2c(c1)/C(=C/c1[nH]c3c(c1CCCN1CCN(C)CC1)CCCC3)C(=O)N2	–	1200	600	11000	210	2600
CN(C)CCCc1c(/C=C2\C(=O)Nc3ccc(-c4ccccc4)cc32)[nH]c2c1CCCC2	–	–	–	–	2300	–
